# Compound activity as filed in PubChem BioAssay.
# M1 antagonist: antagonists of rat M1 muscarinic receptor. CHO-M1 cells, Fluo-4 calcium, ACh EC80 antagonist mode; stronger effect = lower value. B-score at 10 µM. 64,000 compounds, 3.4% hits. AID 628;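 active = calcium fluorescence response, raw or row-and-column corrected B-score, differing from the plate sample mean either way at a set confidence level, mostly lower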
# Target sequence (P08482 whole entry, looked up): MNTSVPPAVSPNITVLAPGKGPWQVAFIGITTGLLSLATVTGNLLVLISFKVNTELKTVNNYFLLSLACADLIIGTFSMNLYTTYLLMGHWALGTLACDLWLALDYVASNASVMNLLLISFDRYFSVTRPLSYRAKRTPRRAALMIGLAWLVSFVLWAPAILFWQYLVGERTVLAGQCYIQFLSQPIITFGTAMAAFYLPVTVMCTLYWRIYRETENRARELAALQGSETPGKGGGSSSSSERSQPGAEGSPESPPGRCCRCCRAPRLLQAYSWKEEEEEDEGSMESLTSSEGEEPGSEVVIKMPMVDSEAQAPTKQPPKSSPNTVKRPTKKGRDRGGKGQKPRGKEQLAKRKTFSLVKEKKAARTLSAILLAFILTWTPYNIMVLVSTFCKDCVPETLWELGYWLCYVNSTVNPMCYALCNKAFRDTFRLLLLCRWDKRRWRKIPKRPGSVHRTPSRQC
# M1 agonist: activates the M1 muscarinic receptor. CHO-M1 cells, Fluo-4 calcium fluorescence, agonist mode; stronger effect = higher value. B-score at 10 µM. 64,000 compounds, 3% hits;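 active = fluorescence rise, raw or as B-score row- and column-corrected plate score, outside the 99.7% band of its plate's samples, either direction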
# SF1 activator: activators of human nuclear receptor SF-1; 65,000 compounds, 1.9% hits; CHO-K1 Gal4-SF-1 LBD luciferase reporter; % increase over DMSO SF-1-specific signal; activation, % at 10 µM; AID 522;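 active = activation above the mean activation of all tested compounds plus 3 SD, cut at about 50% in these data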
#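 Test system: transient Gal4-SF-1 LBD reporter, CHO-K1; Amount: 4,000 CHO-K1 cells per well; Doses: 10 µM only; Timing: compound exposure 20 h at 37 °C; Signal: luciferase light emission; Read-out basis: percent activation relative to DMSO median and mock-transfected background; Control set: DMSO negative control and −SF1 background wells; Replicates: one test per compound.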
# RORa activator: RORA (human) activation; P35398; CHO-K1 Gal4-RORA LBD luciferase reporter, luminescence; percent increase over mock-subtracted basal signal; activation, % at 10 µM; 65,000 compounds, 1.5% hits; AID 560;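 active = activation above the mean of all tested compounds plus 3 SD, cut at about 49% in these data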
# MT1-MMP txn act: MT1-MMP promoter transcription activation; HT1080 MT1-MMP promoter luciferase reporter, luminescence, overnight; stronger effect = higher value; activation factor at 10 µM; 86,000 compounds, 0.16% hits;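 active = activation factor of at least 2 for MT1-MMP transcription at 10 µM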
# M1 ag confirm: confirmation of rat M1 muscarinic receptor agonists | 1,700 compounds, 19% hits | fluorescence change (max-min) at 10 µM | CHO-M1 cells, Fluo-4 calcium fluorescence, agonist mode; actives lie on both sides | shares compounds with M1 agonist;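 active = fluorescence change differs from the solvent-only DMSO control mean at a set confidence level in both duplicate runs; inconclusive = differs from solvent-only control mean in just one of two runs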;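 also: an EC20 dose of acetylcholine follows compound addition during the same imaging run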
# M4 agonist ctr: rat M4 muscarinic agonism, M1 counter-screen. shares compounds with M1 agonist. CHO M4/Gqi5 cells, Fluo-4 calcium fluorescence, agonist mode; actives lie on both sides. fluorescence change (max-min) at 10 µM. 1,700 compounds, 9% hits;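 active = fluorescence change differing from the plate's solvent-only control wells at 99.7% confidence in both duplicates, whether higher or lower; inconclusive = differs from solvent controls in only one of two duplicates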
# A number is an active result; 0 = inactive; ? = inconclusive; - = no result given. Only some compounds are listed: those with a hit (about 6.3% of all), similar ones and a draw of the others.
SMILES,M1 antagonist,M1 agonist,SF1 activator,RORa activator,MT1-MMP txn act,M1 ag confirm,M4 agonist ctr
CCn1c(SCC(=O)c2cc(C)n(CC3CCCO3)c2C)nc2ccccc21 (configuration not stated),0,5.3,0,0,0,?,0
CCNC(=O)NC(=O)CSc1ccc(NC(C)=O)cc1,0,0,0,0,0,-,-
CC1=CC(C)C2C(=O)N(CCCN(C)C)C(=O)C2C1 (configuration not stated),0,0,0,0,0,-,-
O=C(NCC(=O)N(c1ccccc1)C(C(=O)NC1CCCCC1)c1ccncc1)c1ccco1 (configuration not stated),0,2.5,0,0,0,0,?
CC1CCCN(C(=O)c2cc(F)c(F)cc2Cl)C1 (configuration not stated),0,0,0,0,0,-,-
CCn1c(SCC(=O)N2CCCc3ccccc32)nc2ccccc2c1=O,0,3.11,0,0,0,0,0
COC(=O)[C@@]1(Cc2ccccc2)[C@H]2c3cc(C(=O)N(C)C)n(Cc4nc5ccccc5[nH]4)c3C[C@H]2CN1C(=O)c1ccccc1,-,-,-,-,0,-,-
CCOC(=O)c1cc(C(C)(C)C)oc1CNC(=O)c1c(C)oc2c1CCCC2,-,-,-,-,0,-,-
CCOc1cccc(C(=O)Nc2nc(-c3ccc(S(=O)(=O)N4CCOCC4)cc3)cs2)c1,0,3.73,0,0,0,0,0
CCOC(=O)C1CCCN(C(=O)c2cc(Cl)ccc2Cl)C1 (configuration not stated),0,5.49,0,0,0,0,-75.7
CC(=O)c1cccc(N(C(=O)c2cnccn2)C(C(=O)NCc2ccccc2)c2ccco2)c1 (configuration not stated),-,-,-,-,0,-,-
Cc1cc(C(=O)N(C)C)sc1-c1ccccc1,-,-,-,-,0,-,-
CCOc1ccc(-c2noc(COC)n2)cc1OC,0,3.2,0,0,0,0,0
CCN1CCN(C(c2cccs2)C(C)NC(=O)CC(C)C)CC1 (configuration not stated),0,-2.7,0,0,0,?,0
CC(C)(C)c1nc(N2CCN(C(=O)c3ccco3)CC2)c2nnn(Cc3ccccc3)c2n1,-,-,-,-,0,-,-
CCCC(=O)c1ccc(N2CCN(C(=O)c3ccccc3)CC2)c(F)c1,0,4.06,0,0,0,0,0
O=C1CSC(c2nn(-c3ccccc3)cc2-c2cc3ccccc3oc2=O)N1Cc1ccco1 (configuration not stated),0,3.17,0,0,0,0,0
CCn1c(SCC(=O)NC(=O)NCc2ccco2)nnc1-c1cccs1,-,-,-,-,0,-,-
CCOC(=O)C1=C(C)NC(SC)=NC1c1ccc(OC)cc1 (configuration not stated),-,-,-,-,0,-,-
CCOC(=O)C1CCCN(C(=O)c2cc(Nc3ccc(OC)c(OC)c3)nc3ccccc23)C1 (configuration not stated),0,8.29,0,0,0,0,?
CCOC(=O)N1CCN(C2=Nc3cccc4cccc2c34)CC1,-10.6,8.53,0,0,0,107,?
Cc1csc(SCC(=O)Nc2ccccn2)n1,0,0,0,0,-,-,-
O=C(CCn1c(=O)[nH]c2ccccc2c1=O)Nc1ccccc1,0,11,0,0,0,0,0
CC(N=c1ccccn1C(=O)Nc1ccc(Cl)cc1)c1ccco1 (configuration not stated),0,4.03,0,0,0,-30.2,?
O=C1OC(C(=O)O)Cc2ccccc21 (configuration not stated),-,-,-,-,0,-,-
SMILES,M1 antagonist,M1 agonist,SF1 activator,RORa activator,MT1-MMP txn act,M1 ag confirm,M4 agonist ctr
CCNc1nc(NC(C)C)nc(OCC)n1,-,-,-,-,0,-,-
CC(=O)OC(/C(O)=C(\C#N)c1nc2ccccc2[nH]1)c1ccccc1 (configuration not stated),0,0,0,0,0,-,-
O=C(O)c1ccc(S(=O)(=O)NC2CCCc3ccccc32)cc1 (configuration not stated),0,2.91,0,0,0,?,?
CCOC(=O)Cc1cnc(NC(=O)c2ccccc2)s1,0,3.21,0,0,0,0,?
COc1cccc(C(c2nnnn2Cc2ccccc2)N2CCN(C3CCCC3)CC2)c1OC (configuration not stated),-1.73,2.85,0,0,0,0,0
CCOc1nc(NCCc2ccc(OC)c(OC)c2)nc(NC(C)(C)CO)n1,0,2.13,0,0,0,?,0
N#Cc1c(-c2ccc3c(c2)OCO3)csc1N,0,3.16,0,0,0,0,0
CCOC(=O)CSc1nc2cc(C)cc(C)c2cc1C#N,0,0,0,0,0,-,-
c1ccc(CSc2nnnn2-c2ccc3c(c2)OCCO3)nc1,0,6.7,0,0,0,0,0
NC(=O)C1CCN(c2ncnc3c2c(-c2ccccc2)cn3-c2ccccc2)CC1,0,3.71,0,0,0,?,0
CCOC(=O)C1CCCN(C(=O)Cn2cccc2C(=O)c2ccccc2)C1 (configuration not stated),0,-2.6,0,0,0,?,0
CCC(=O)N1CCN(c2ccc(NC(=O)COc3ccccc3Cl)cc2)CC1,-,-,-,-,0,-,-
OC(COc1ccc2cc(Br)ccc2c1)CN1CCOCC1 (configuration not stated),-,-,-,-,0,-,-
C=CCN=C1SCC(=O)N1S(=O)(=O)c1ccc(C)cc1,0,3.54,0,0,0,0,0
CCSC1=N/C(=C\c2ccc(C(=O)O)cc2)C(=O)S1,0,0,0,0,0,-,-
CN1CCN(C(=O)CSc2nc(-c3cccs3)cc(-c3cccs3)c2C#N)CC1,0,5.7,0,0,0,0,0
Cc1cc(-c2ccco2)c(C#N)c2nc3ccccc3n12,0,10.7,0,0,0,?,0
COc1ccc(C2CC(=O)c3cnc(N4CCN(Cc5ccccc5)CC4)nc3C2)cc1 (configuration not stated),0,0,0,0,0,-,-
COc1ccc(CC(NC(C)=O)C(=O)N2CCN(C(=O)Nc3ccc(Cl)cc3)CC2)cc1OC (configuration not stated),0,0,0,0,-,-,-
COc1ccc(CNc2nc3c(c(=O)n(Cc4ccc(Br)cc4)c(=O)n3C)n2C)cc1,0,3.42,0,0,0,0,0
COc1ccc(N2CCN(C(=O)CCc3ccc(S(=O)(=O)NCC(C)C)cc3)CC2)cc1,-,-,-,-,0,-,-
O=C(C1CC1)N1CCc2cc(Br)cc(S(=O)(=O)N3CCOCC3)c21,0,3.01,0,0,0,0,0
COCCCNC(=O)CCCn1c(=O)[nH]c2ccccc2c1=O,0,1.96,0,0,0,0,0
CCCC[C@@H]1C[C@H]1C(NC(=O)c1ccco1)c1ccc(-c2ccccc2)cc1 (some centres not stated),-,-,-,-,0,-,-
COc1ccc(-n2nnc3c(SCc4ccccc4)ncnc32)cc1,0,2.77,0,0,0,0,0
